Here are results for one molecule from ChEMBL document CHEMBL1147285, “A mammalian cell agar-diffusion assay for the detection of toxic compounds” (J Nat Prod, 1989).

The structures appear in SMILES notation.

Experiment [1] concerns HT-29. Description: Antiproliferative activity against human HT-29 cells after 96 hrs by MTT assay. It counts as functional, cell-based. Particulars: HT-29, 96 h. In general terms: Tetrazolium assays rely on reduction of a dye to a coloured formazan, in cell work by metabolically active cells.
Experiment [2] concerns P388. The experiment can be described thus: Antiproliferative activity against mouse P388 cells after 48 hrs by MTT assay. The conditions noted are these: P388, 48 h. It counts as functional, cell-based. The procedure, abridged: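 Uncloned P-388 in RPMI 1640 + 10% horse serum, gentamicin 50 µg/ml; 200-µl cultures at 1 X 10' cells/ml with or without drug, 48 h exposure. MTT (5 mg/ml in medium, 75 µl) added for 90 min, formazan read at 570 nm; absorbance normalized to untreated wells; IC50 by linear regression of logit-transformed data.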

The subject of experiment [3] is P388. Description: Antiproliferative activity against mouse P388 cells at 1 ug after 48 hrs by two-layer agar-diffusion method. It counts as functional. Particulars: read-out: IZ. The procedure, abridged: (§1)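 Compound (0.01-10 µg) spotted on Si gel pieces, air-dried, placed face down on 1.5% Noble agar in PBS-growth medium (20:80) for 60 min diffusion. After removal, cells (2 X 10^6/ml) in 0.3% low-temperature agarose overlaid; 48 h incubation. Cytotoxic zones shown by MTT (5 mg/ml in growth medium) over agarose; absence of zone scored as not detected.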

Experiment [4] relates to P388. The experiment can be described thus: Antiproliferative activity against mouse P388 cells at 5 ug after 48 hrs by two-layer agar-diffusion method. It counts as functional. Particulars: read-out: IZ. The procedure, abridged: as §1
(In general: In agar diffusion tests the substance spreads into inoculated agar from a disc or well.)

Experiment [5] concerns HT-29. Description: Antiproliferative activity against human HT-29 cells at 5 ug after 48 hrs by two-layer agar-diffusion method. It counts as functional. Particulars: read-out: IZ. Summed up:
as §1

For `C=C1C(=O)O[C@H]2C[C@@H]1C(OC(C)=O)C/C(C)=C/CC/C(C)=C/CC[C@@]2(C)O` (stereo not given in full) [CRASSIN ACETATE], the IC50 in the experiment with HT-29 [1] amounted to 0.26 µg/mL; in the experiment with P388 [2], 1 µg/mL. For the same molecule, the zone of inhibition at 1 µg/disc in the experiment with P388 [3] was found to be 9 mm. Also, the zone of inhibition at 5 µg/disc with P388 [4] was found to be 20 mm; with HT-29 [5], 17 mm.

The IC50 is the point on the concentration scale where inhibition reaches its midpoint.
